In ChEMBL document CHEMBL5257040, “Discovery of VU2957 (Valiglurax): An mGlu4 Positive Allosteric Modulator Evaluated as a Preclinical Candidate for the Treatment of Parkinson's Disease” (ACS Med Chem Lett, 2019):
Activity calls are given as the source filed them. No cut-off for these calls is given here.

How the values were obtained:
[1] = Clearance in Sprague-Dawley rat plasma at 0.2 mg/kg, iv and measured upto 24 hrs by LC-MS/MS analysis; format: ADME, organism-based
Method in brief: (§1)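 Single intravenous doses: mouse 1 mg/kg, SD rat 0.2 mg/kg, beagle dog 0.5 mg/kg, cynomolgus monkey 0.2 mg/kg. Plasma clearance, Vss and elimination half-life came from the plasma profiles. Values are means of two to three animals.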

[2] = target: Metabotropic glutamate receptor 2 (Rattus norvegicus, UniProt P31421); assay: Positive allosteric modulator activity at rat mGlu2 in human HEK cells co-expressing […] assessed as increase in by thallium flux preincubated for 2.5 mins followed by gluatamate addition by thallium flux assay; format: cell-based
Metabotropic glutamate receptor 2, sequence (P31421 whole entry): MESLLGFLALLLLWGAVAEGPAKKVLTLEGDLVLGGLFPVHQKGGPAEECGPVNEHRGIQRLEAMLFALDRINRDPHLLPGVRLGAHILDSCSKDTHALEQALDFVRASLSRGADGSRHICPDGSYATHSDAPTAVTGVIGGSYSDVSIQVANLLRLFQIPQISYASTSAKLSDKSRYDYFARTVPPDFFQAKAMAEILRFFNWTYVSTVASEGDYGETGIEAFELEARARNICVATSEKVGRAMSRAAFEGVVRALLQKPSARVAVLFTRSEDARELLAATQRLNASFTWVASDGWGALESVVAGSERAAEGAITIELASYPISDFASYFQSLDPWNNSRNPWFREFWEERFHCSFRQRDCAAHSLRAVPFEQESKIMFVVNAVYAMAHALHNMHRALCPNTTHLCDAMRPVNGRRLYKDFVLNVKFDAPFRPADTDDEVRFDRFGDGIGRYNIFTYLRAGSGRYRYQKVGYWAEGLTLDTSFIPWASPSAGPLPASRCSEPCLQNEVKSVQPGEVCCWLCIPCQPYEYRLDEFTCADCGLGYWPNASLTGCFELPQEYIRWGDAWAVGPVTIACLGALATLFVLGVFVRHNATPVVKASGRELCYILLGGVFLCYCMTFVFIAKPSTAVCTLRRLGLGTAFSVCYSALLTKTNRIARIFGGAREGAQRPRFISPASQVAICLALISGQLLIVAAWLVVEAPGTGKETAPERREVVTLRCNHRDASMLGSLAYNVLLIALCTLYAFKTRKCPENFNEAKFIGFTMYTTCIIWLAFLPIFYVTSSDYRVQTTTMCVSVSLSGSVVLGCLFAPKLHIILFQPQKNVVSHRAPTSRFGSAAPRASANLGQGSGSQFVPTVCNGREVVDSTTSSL

[3] = target: Aryl hydrocarbon receptor (Rattus norvegicus, UniProt P41738); assay: Activation of rat AhR
[4] = AUC in Sprague-Dawley rat at 10 mg/kg, po administered as spray-dried dispersion formulation and measured after 24 hrs by LC-MS/MS analysis; format: ADME, organism-based; parameters: dose 10 mg/kg, time 24 hrs, route po; conditions: in vivo
Method in brief: (§2)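 Rats were dosed orally at 3, 10 and 30 mg/kg with a spray-dried dispersion of the free base and HPMCP-HP55 polymer (25%/75%), in 30% Dexolve. Total plasma Cmax and AUC were measured, N = 3.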

Kir2.1 = Kir2.1 (Homo sapiens, UniProt Q7Z4S6); assay: Inhibition of Kir2.1 (unknown origin) at 10 uM; format: toxicity
Method in brief: (§3)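 Cardiac ion channel electrophysiology (functional EP) panel, with percent inhibition measured at 10 μM.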

Cytochrome P450 3A4 [5] = target: T1, Cytochrome P450 3A4 (Homo sapiens, UniProt P08684); assay: Inhibition of CYP3A4 in human liver microsomes using midazolam as substrate preincubated for 15 mins followed by NADPH addition and measured after 8 mins by LC/MS/MS analysis; format: ADME, Microsome
T1 sequence (P08684 whole entry): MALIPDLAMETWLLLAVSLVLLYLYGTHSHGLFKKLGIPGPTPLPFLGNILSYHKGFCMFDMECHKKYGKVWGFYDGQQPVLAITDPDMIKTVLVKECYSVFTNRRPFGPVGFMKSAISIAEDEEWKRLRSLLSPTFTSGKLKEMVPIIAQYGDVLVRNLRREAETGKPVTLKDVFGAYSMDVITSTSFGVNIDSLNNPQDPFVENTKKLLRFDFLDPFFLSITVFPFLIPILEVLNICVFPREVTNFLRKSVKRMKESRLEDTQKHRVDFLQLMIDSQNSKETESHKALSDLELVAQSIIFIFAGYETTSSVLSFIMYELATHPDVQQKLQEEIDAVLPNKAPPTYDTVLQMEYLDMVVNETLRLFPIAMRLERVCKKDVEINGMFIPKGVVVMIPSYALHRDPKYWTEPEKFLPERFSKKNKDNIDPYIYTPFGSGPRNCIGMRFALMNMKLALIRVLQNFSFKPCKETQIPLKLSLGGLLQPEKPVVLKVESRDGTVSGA

Rattus norvegicus = assay: Reversal of haloperidol-induced catalepsy Sprague-Dawley rat model at 0.3 to 30 mg/kg,po and measured upto 6 hrs; format: functional, organism-based; conditions: dose 0.3-30 mg/kg
Method in brief: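 Time course in the haloperidol (1.5 mg/kg i.p.) catalepsy model in rats after a single 30 mg/kg oral dose, followed for up to 6 h. Satellite rats dosed in parallel gave plasma and CSF exposures.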

[6] = Solubility of compound intestinal fluid assessed as AUC administered as active pharmaceutical ingredient (API) formulation; format: ADME
[7] = Cmax in Sprague-Dawley rat at 3 mg/kg, po and measured upto 24 hrs by LC-MS/MS analysis; format: ADME, organism-based; parameters: time < 24 hrs, dose 3 mg/kg, route po; conditions: in vivo
Method in brief: (§4)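 Single oral 3 mg/kg dose in mouse, SD rat, beagle and cyno. Cmax is the peak total plasma concentration. Values are means of two to three animals.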

[8] = target: Metabotropic glutamate receptor 7 (Rattus norvegicus, UniProt P35400); assay: Positive allosteric modulator activity at rat mGlu7 in human HEK cells co-expressing […] assessed as increase in by thallium flux preincubated for 2.5 mins followed by gluatamate addition by thallium flux assay; format: cell-based
Metabotropic glutamate receptor 7, sequence (P35400 whole entry): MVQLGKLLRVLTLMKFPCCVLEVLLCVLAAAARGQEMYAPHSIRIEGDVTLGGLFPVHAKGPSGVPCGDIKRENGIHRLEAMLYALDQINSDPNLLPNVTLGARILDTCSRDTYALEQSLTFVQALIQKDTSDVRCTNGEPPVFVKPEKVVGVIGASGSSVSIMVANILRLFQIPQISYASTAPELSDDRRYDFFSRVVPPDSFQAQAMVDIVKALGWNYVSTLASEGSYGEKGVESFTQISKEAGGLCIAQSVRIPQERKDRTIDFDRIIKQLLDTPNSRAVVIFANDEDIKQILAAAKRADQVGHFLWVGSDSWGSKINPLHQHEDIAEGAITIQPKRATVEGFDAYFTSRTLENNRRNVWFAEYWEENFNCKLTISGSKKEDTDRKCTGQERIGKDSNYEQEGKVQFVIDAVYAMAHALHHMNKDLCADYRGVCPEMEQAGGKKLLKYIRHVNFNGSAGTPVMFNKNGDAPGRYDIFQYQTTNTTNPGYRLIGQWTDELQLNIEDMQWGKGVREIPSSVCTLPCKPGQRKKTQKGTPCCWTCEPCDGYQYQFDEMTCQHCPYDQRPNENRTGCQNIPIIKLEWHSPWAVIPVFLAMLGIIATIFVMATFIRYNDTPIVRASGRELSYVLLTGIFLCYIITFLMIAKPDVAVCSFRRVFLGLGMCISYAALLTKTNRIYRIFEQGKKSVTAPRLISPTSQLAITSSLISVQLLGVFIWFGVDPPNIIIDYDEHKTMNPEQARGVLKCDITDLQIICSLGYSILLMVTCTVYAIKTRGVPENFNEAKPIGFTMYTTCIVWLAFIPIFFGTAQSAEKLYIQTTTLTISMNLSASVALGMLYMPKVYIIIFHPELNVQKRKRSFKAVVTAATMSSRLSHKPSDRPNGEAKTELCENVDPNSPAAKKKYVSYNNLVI

Cytochrome P450 2B6 = Cytochrome P450 2B6 (Homo sapiens, UniProt P20813); assay: Induction of CYP2B6 in human hepatocytes; format: ADME, cell-based
Cytochrome P450 2B6, sequence (P20813 whole entry): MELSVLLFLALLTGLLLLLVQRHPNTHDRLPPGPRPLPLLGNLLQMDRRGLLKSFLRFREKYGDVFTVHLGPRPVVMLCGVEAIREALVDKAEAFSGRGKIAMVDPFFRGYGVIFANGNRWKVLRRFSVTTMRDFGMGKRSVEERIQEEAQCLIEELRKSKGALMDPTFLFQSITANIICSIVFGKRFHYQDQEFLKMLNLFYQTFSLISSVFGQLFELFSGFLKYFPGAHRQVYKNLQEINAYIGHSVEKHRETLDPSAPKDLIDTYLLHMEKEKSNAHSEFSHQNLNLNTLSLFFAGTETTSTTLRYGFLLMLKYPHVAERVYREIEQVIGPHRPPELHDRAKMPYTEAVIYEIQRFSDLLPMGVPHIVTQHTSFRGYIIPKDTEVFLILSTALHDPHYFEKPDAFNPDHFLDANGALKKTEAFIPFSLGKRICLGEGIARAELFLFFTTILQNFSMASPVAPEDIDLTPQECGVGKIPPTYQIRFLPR
Method in brief: (§5)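 CYP1A2, 2B6 and 3A4 induction measured in human hepatocytes.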

[9] = Genotoxicity in Salmonella typhimurium TA98 in presence of S9 fraction by Ames test; format: toxicity, subcellular; conditions: salmonella enterica subsp. enterica serovar typhimurium
Method in brief: (§6)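 Ames bacterial reverse mutation test in strains TA98 and […], run with and without S9 metabolic activation.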

[10] = Cmax in Sprague-Dawley rat at 30 mg/kg, po administered as spray-dried dispersion formulation and measured after 24 hrs by LC-MS/MS analysis; format: ADME, organism-based; parameters: time 24 hrs, dose 30 mg/kg, route po; conditions: in vivo; method in brief: as §2
[11] = Protein binding in dog plasma assessed as fraction unbound incubated for 4 hrs by equilibrium dialysis based LC/MS/MS analysis; format: ADME, cell-free, Canis lupus familiaris
[12] = Drug uptake in cerebrospinal fluid of haloperidol-induced catalepsy Sprague-Dawley rat model at 0.3 to 30 mg/kg,po; format: ADME, organism-based; conditions: in vivo, dose 0.3-30 mg/kg, read-out: Ct
Method in brief: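 Rats were given haloperidol 1.5 mg/kg i.p. to induce catalepsy and dosed orally at 0.3–30 mg/kg, N = 8–10 per group. Total plasma and CSF concentrations were measured alongside the catalepsy read-out. Satellite rats were used for PK in the time-course study.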

[13] = Solubility of compound in FaSSIF; format: ADME
[14] = Metabolic stability in dog liver microsomes assessed as intrinsic clearance at 1 uM preincubated for 5 mins followed by NADPH addition and measured for 45 mins by LC/MS/MS analysis; format: ADME, Canis lupus familiaris, Microsome; conditions: time 50 min, read-out: CLH
[15] = Elimination half life in CD-1 mouse plasma at 1 mg/kg, iv and measured upto 24 hrs by LC-MS/MS analysis; format: ADME, organism-based; conditions: read-out: beta t1/2 (converted); method in brief: as §1
HCN4 = HCN4 (Homo sapiens, UniProt Q9Y3Q4); assay: Inhibition of HCN4 (unknown origin) at 10 uM; format: toxicity; method in brief: as §3
[16] = Volume of distribution at steady state in Cynomolgus monkey at 0.2 mg/kg, iv and measured upto 24 hrs by LC-MS/MS analysis; format: ADME, organism-based, Macaca fascicularis; conditions: in vivo, read-out: Vdss
Method in brief: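 Single-dose iv and oral PK in separate arms: mouse 1 mg/kg iv / 3 mg/kg po, SD rat 0.2/3, beagle 0.5/3, cynomolgus 0.2/3 mg/kg. Plasma parameters (Vss, Tmax, F) are means of two to three animals per species.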

[17] = target: Metabotropic glutamate receptor 5 (Rattus norvegicus, UniProt P31424); assay: Positive allosteric modulator activity at rat mGlu5 in human HEK cells assessed as increase in calcium flux preincubated for 2.5 mins followed by gluatamate addition by Fluo-4 AM dye based calcium mobilization assay; format: cell-based
[18] = AUC (0 to infinity) in Sprague-Dawley rat at 3 mg/kg, po and measured upto 24 hrs by LC-MS/MS analysis; format: ADME, organism-based; parameters: time < 24 hrs, dose 3 mg/kg, route po; conditions: in vivo
Method in brief: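 Single oral 3 mg/kg dose in mouse, SD rat, beagle dog and cynomolgus monkey. Total plasma exposure after the oral dose gave Cmax, Tmax, AUC0-inf and F. Values are means of two to three animals.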

Cytochrome P450 2D6 = Cytochrome P450 2D6 (Homo sapiens, UniProt P10635); assay: Inhibition of CYP2D6 in human liver microsomes using […] as substrate preincubated for 15 mins followed by NADPH addition and measured after 8 mins by LC/MS/MS analysis; format: ADME, Microsome
Cav1.2 = Cav1.2 (Homo sapiens, UniProt Q13936); assay: Inhibition of Cav1.2 (unknown origin) at 10 uM; format: toxicity; method in brief: as §3
Cav1.2, sequence (Q13936 whole entry): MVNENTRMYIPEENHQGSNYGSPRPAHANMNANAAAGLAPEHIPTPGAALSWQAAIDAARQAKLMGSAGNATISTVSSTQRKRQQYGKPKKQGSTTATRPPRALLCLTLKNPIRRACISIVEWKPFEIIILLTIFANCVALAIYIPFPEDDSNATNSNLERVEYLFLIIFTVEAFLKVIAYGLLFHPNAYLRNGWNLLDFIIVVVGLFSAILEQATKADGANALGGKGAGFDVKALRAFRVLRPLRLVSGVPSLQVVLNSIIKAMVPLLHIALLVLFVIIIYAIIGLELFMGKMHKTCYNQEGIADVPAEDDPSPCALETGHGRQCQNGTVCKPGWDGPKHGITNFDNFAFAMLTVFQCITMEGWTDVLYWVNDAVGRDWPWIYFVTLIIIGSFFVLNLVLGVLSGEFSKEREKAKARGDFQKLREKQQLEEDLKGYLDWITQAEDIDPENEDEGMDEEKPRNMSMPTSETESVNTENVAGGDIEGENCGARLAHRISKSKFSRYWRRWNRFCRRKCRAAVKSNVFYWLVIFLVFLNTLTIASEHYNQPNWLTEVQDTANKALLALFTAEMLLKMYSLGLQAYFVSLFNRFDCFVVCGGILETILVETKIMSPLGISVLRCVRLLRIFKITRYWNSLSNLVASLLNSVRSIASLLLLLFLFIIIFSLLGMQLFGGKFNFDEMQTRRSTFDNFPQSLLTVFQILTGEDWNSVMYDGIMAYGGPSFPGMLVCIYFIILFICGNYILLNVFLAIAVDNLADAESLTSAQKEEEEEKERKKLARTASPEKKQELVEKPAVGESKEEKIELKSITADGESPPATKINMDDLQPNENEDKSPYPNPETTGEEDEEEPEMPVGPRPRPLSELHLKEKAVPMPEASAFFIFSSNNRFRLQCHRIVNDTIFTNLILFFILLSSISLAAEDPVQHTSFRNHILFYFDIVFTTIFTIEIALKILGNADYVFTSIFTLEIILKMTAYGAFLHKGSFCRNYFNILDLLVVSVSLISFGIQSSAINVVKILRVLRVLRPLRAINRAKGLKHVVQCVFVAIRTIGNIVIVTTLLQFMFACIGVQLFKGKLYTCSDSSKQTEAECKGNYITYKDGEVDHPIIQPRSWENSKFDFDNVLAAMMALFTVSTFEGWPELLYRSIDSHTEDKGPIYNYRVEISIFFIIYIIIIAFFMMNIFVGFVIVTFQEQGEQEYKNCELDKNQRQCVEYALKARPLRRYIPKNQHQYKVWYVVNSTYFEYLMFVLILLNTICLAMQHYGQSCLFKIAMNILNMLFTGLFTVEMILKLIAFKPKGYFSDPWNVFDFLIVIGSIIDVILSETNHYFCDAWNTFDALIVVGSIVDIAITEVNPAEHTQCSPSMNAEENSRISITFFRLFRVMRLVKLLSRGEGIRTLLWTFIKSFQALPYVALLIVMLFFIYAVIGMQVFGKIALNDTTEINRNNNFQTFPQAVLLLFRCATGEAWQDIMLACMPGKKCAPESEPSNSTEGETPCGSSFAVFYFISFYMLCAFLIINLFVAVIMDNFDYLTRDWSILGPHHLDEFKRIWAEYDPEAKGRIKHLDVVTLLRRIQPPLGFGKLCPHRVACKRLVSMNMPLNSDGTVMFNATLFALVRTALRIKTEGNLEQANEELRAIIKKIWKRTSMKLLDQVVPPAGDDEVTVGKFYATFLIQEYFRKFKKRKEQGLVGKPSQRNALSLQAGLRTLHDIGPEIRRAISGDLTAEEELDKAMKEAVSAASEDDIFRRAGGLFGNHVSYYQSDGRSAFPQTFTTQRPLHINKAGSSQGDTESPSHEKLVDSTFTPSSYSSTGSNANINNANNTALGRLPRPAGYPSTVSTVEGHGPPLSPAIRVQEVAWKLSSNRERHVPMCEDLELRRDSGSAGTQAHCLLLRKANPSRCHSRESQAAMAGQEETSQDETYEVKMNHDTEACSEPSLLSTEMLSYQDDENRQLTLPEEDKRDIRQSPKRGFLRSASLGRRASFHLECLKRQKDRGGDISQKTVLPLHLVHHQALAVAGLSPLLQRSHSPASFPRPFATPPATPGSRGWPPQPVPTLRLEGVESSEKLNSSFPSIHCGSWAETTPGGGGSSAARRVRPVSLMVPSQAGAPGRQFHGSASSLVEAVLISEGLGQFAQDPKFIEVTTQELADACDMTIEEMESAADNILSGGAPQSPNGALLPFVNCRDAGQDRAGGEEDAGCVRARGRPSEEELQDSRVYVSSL

[19] = Elimination half life in Cynomolgus monkey at 0.2 mg/kg, iv and measured upto 24 hrs by LC-MS/MS analysis; format: ADME, organism-based, Macaca fascicularis; conditions: in vivo, read-out: beta t1/2 (converted); method in brief: as §1
[20] = Cmax in CD-1 mouse plasma at 3 mg/kg, po and measured upto 24 hrs by LC-MS/MS analysis; format: ADME, organism-based; parameters: time < 24 hrs, dose 3 mg/kg, route po; method in brief: as §4
[21] = Protein binding in mouse plasma assessed as fraction unbound incubated for 4 hrs by equilibrium dialysis based LC/MS/MS analysis; format: ADME, cell-free
[22] = Genotoxicity in Salmonella typhimurium […] by Ames test; format: toxicity; conditions: salmonella enterica subsp. enterica serovar typhimurium; method in brief: as §6
[23] = target: Aryl hydrocarbon receptor (Homo sapiens, UniProt P35869); assay: Activation of human AhR
Kv1.5 = Kv1.5 (Homo sapiens, UniProt P22460); assay: Inhibition of Kv1.5 (unknown origin) at 10 uM; format: toxicity; method in brief: as §3
[24] = Lipophilicity, logP of the compound; format: physicochemical; conditions: octanol/water
[25] = Metabolic stability in human liver microsomes assessed as intrinsic clearance at 1 uM preincubated for 5 mins followed by NADPH addition and measured for 45 mins by LC/MS/MS analysis; format: ADME, Microsome; conditions: time 50 min, read-out: CLH
Cytochrome P450 3A4 [26] = target: T1, Cytochrome P450 3A4; assay: Induction of CYP3A4 in human hepatocytes; format: ADME, cell-based; method in brief: as §5

clearance [1]: 37.7 mL/min/kg | EC50 [2]: > 10 µM | Activity [3]: Not Active | AUC at 24 h [4]: 23.7 µM·h | IC50 (Cytochrome P450 3A4 [5]): > 30 µM | AUC [6]: 25300 ng·h/mL | Cmax [7]: 1440 nM | EC50 [8]: > 10 µM | Activity (Cytochrome P450 2B6): Not Active | Cmax [10]: 6050 nM | fraction unbound at 4 h [11]: 0.014 | solubility [13]: < 5 µg/mL | CLint scaled at 1 µM [14]: 18.1 mL/min/kg | half-life [15]: 2.98 h | Vd [16]: 3.2 L/kg | EC50 [17]: > 10 µM | AUC(0-inf) [18]: 9.66 µM·h | IC50 (Cytochrome P450 2D6): > 30 µM | half-life [19]: 3.98 h | Cmax [20]: 1100 nM | fraction unbound at 4 h [21]: 0.015 | Activity [23]: Not Active | logP [24]: 3.78 | CLint scaled at 1 µM [25]: 9.1 mL/min/kg | Activity (Cytochrome P450 3A4 [26]): Not Active
Compound: FC(F)(F)c1nccc2cc(Nc3n[nH]c4ncccc34)ccc12
inhibition at 10 µM (Kir2.1): < 50% | Activity (Rattus norvegicus): Active | Activity [9]: Non-Toxic | concentration [12]: 148 nM | inhibition at 10 µM (HCN4): < 50% | inhibition at 10 µM (Cav1.2): < 50% | Activity [22]: Non-Toxic | inhibition at 10 µM (Kv1.5): < 50%
